This sample holds only a part of the variants without activity.
B1: tRNA (parent)
chain: GUUCCGUUGGCGUAAUGGUAACGCGUCUCCCUCCUAAGGAGAAGACUGCGGGUUCGAGUCCCGUACGGAACG

Variants of: B1
Assay: yeast fitness relative to wild type (ratio to wild type); higher = fitter; tRNA-Arg(CCU), competitive growth, 37 C, YPD
Method in brief: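 The tRNA-Arg(CCU) gene variants were made by chemical synthesis with a 3% per-site mutation rate at 69 sites and inserted at the native genomic locus of Saccharomyces cerevisiae. After pooling, the strains were competed in YPD at 37°C for 24 hours in six parallel replicates. Gene amplicons from the start population and each end population were read by 100-nucleotide paired-end sequencing, and Darwinian fitness relative to wild type was taken from genotype frequency changes. Genotypes needed ≥ 100 starting reads, and estimates < 0.5 were set to 0.5.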

| Variant | yeast fitness |
| --- | --- |
| C4U G17A C33G | ≤ 0.5 |
| C34A A65U | 0.736 |
| C11G A20U U28C A37C C49G | 0.611 |
| U13C A37G C49G C55U G56C G68A | ≤ 0.5 |
| U2G C24A | 0.82 |
| U3C G9C C11U U19C C30G A43C | ≤ 0.5 |
| A20C G52A | 0.705 |
| U2C U8G G23A C24G G44A | ≤ 0.5 |
| G10C C34G G56C | 0.52 |
| G52A C66G G68C | 0.65 |
| G9C C30G G38C G58C C66A | 0.535 |
| A43U C49G C61U | ≤ 0.5 |
| C5U C24U G56C | 0.53 |
| C4U C11G C29U U59G | ≤ 0.5 |
| G10C A15G C27G | 0.695 |
| U7A C61U | 0.66 |
| U3G C5G C11U C29U U32C C60U | ≤ 0.5 |
| C4A A15C A70U | ≤ 0.5 |
| U13A C24U C55G | 0.537 |
| G6A A57U G68U A70G | ≤ 0.5 |
| C11A C55A | ≤ 0.5 |
| U2G C34G G39C G41C G67C | ≤ 0.5 |
| G12C U59G | 0.79 |
| U3A C4G G41A G63C C66A | 0.576 |

| Variant | yeast fitness |
| --- | --- |
| A40U G68A | 0.923 |
| U26C A40C C46U A65G G68C | ≤ 0.5 |
| G10C U26A C33U U53C A70C | 0.724 |
| G9A G68A | 0.864 |
| C31U G39C A40U | 0.838 |
| G23C | 0.653 |
| U7C C22U C31A G38A C46G G67C | ≤ 0.5 |
| A20G G25A | 0.904 |
| U3C C27U G48A C55A G63A | ≤ 0.5 |
| A21G A42G A65C G67A | ≤ 0.5 |
| A14C A42U C55G U59A | 0.612 |
| A15C C34A G63C | ≤ 0.5 |
| C5U A15U U16A C29U C55U | ≤ 0.5 |
| U13C C27U A69U A70C | ≤ 0.5 |
| C11A U16C A21G C55A | ≤ 0.5 |
| U16G C34G A42G C49G U64A | ≤ 0.5 |
| U13G C24U A36G U47C G50A | 0.518 |
| C46G G51A | 0.766 |
| C5A G6C C30G A42G | 0.606 |
| A20C C34G A43U | ≤ 0.5 |
| U8C U19A C31A G41C A45G G50C C62U | ≤ 0.5 |
| C11A G67U | 0.584 |
| U8C U47C A69C | 0.714 |
| G10C A43U C46G | ≤ 0.5 |

| Variant | yeast fitness |
| --- | --- |
| C11A U28C A43G A65C | ≤ 0.5 |
| U8C A20G C33A G44A C61U | ≤ 0.5 |
| G6A G67U | 0.814 |
| C4G C55U C66G | ≤ 0.5 |
| C5A C11G U28A A40U C55A | ≤ 0.5 |
| G12A U35A A45C | 0.528 |
| A14G U54C A70G | 0.535 |
| C5U U47A | 1.06 |
| C30A A37U A40U C49U | ≤ 0.5 |
| A14G U26C G48A | 0.661 |
| A20U A21U C31G C55A C66U | ≤ 0.5 |
| C5U G39A G48A A57U | 0.565 |
| C4G C5U C49A G56A G63C | ≤ 0.5 |
| A36C U59C | 0.562 |
| A43G G67C | 0.872 |
| C49U C61A | 0.57 |
| C31G A36C G50A C62U G68A A69C | ≤ 0.5 |
| A21C C34U C66U | ≤ 0.5 |
| G6A C27G G38C A65C | 0.595 |
| G6C C11U G56C A69C | ≤ 0.5 |
| G51A C60G A65C | ≤ 0.5 |
| C5A U7A A21G G67C | 0.541 |
| C27A G41C A43C C66U | 0.517 |
| A36C A42G C61A | ≤ 0.5 |

| Variant | yeast fitness |
| --- | --- |
| U13C A15U G23A C33A A42G G56A | ≤ 0.5 |
| G6A A45U G48A C55A | ≤ 0.5 |
| G10A G17C C30G C33G A45U G52A A70U | ≤ 0.5 |
| C31G A43C | 0.932 |
| U8A A15U C22G C31U A57C U64A G68A | ≤ 0.5 |
| G9C A21G G44C U47C | ≤ 0.5 |
| A14C U47C C66U | ≤ 0.5 |
| C27G A37U C49G | ≤ 0.5 |
| C11G | 0.661 |
| C22G C31G A36G | 0.646 |
| U16A C34A A36C A37G G56C C66A | ≤ 0.5 |
| C27G C30U A65U A70U | 0.594 |
| C33U A37C G67U A69U | ≤ 0.5 |
| C4A G17C A20C A21U C27U C33G G63A G67A | ≤ 0.5 |
| C29G C33G G41C C66U | 0.607 |
| C30U A43U G51C | ≤ 0.5 |
| A15C G68C | 0.633 |
| U3C G10A G52A U54C G56A G58A | ≤ 0.5 |
| U13C U47G | 0.625 |
| C24A G48A U53G | ≤ 0.5 |
| U2G G44C C55G | ≤ 0.5 |
| C11U C27U C31U A36C G44C A45G G56C | ≤ 0.5 |
| C22U A37G A45U G52A U54C | ≤ 0.5 |
| G23A G38A G67C | ≤ 0.5 |

| Variant | yeast fitness |
| --- | --- |
| G6A C27U A69U | 0.695 |
| U7C A36U C49G | 0.744 |
| G41A G44C C61G | ≤ 0.5 |
| C5G G41C C61U | ≤ 0.5 |
| G17A G25A | 0.886 |
| C4G U8A G12A G48A | 0.511 |
| U32G | 0.664 |
| C27G C30G C49U C61A | ≤ 0.5 |
| U16A A70C | 0.897 |
| U3G A14G A43U U54A A57C | ≤ 0.5 |
| G39A A42U C49A | ≤ 0.5 |
| G25A A40U A45G C60A | ≤ 0.5 |
| C34A U64C | 0.834 |
| G6A C29G A65U | ≤ 0.5 |
| A20C C49G | 0.795 |
| U19G C29A A69U | ≤ 0.5 |
| U3A C4A A21U | ≤ 0.5 |
| C4U G12A C60A | ≤ 0.5 |
| A14U U28A G51A | ≤ 0.5 |
| C5A U16A A43G U59A C61A | ≤ 0.5 |
| U19C A20C C24A | ≤ 0.5 |
| G6C A20C | 0.773 |
| U26G G63A | 0.919 |
| C11U A43G A57U | 0.568 |

| Variant | yeast fitness |
| --- | --- |
| C4A G6C G10A U28A | ≤ 0.5 |
| C4G U8C C34G U47A C49A A65G | ≤ 0.5 |
| U8A A40U G52C | 0.573 |
| U28A A37G A40G | ≤ 0.5 |
| G10A U16A G48A A65U | ≤ 0.5 |
| C11A U19C C24G C30U C31U C61U G67C | ≤ 0.5 |
| G17A C22A G25A | 0.501 |
| C33A A36U G63A | ≤ 0.5 |
| C4A A14C A70G | ≤ 0.5 |
| A14U U19A | 0.709 |
| C11G G12C G23C A40G | ≤ 0.5 |
| A20U A36U G44C | ≤ 0.5 |
| G12A A37U A42C | 0.559 |
| C5A G9C G38C G63C C66U | ≤ 0.5 |
| G56A C61U | 0.994 |
| U8C C29G A37G G67C | 0.573 |
| A15U G23C C33A | ≤ 0.5 |
| C27G A65U C66G | ≤ 0.5 |
| G48A G56A A65G | 0.718 |
| G23A C30U | 0.68 |
| G12C U13C A40U G58C | ≤ 0.5 |
| A42G C61U G63C | ≤ 0.5 |
| U7C G41A A42C G50C A65C | ≤ 0.5 |
| U2C C24G A42U G67A | ≤ 0.5 |

| Variant | yeast fitness |
| --- | --- |
| G10C U26C | 0.673 |
| A37U G56C | 0.528 |
| G12A A15C C62U C66G | ≤ 0.5 |
| C11A A21C U28A C55U C62U G67C | ≤ 0.5 |
| C29U G38C A45U U59C | 0.592 |
| G18A G25A C29G C34A G63C | ≤ 0.5 |
| A14C C29U A36G A45U A70G | 0.548 |
| C4U G6C C30G | ≤ 0.5 |
| C24G U35G C66U | ≤ 0.5 |
| G48A C60U A70U | 0.71 |
| G10C C22A G56C A65G | ≤ 0.5 |
| A21U U26A C27G C30G A36U G38C C46U C49G A65U | ≤ 0.5 |
| U2C U13A C61U | ≤ 0.5 |
| C5G C33G A40U A65C | ≤ 0.5 |
| A15C C29A C60G G68A | 0.609 |
| A36G A45U A70U | 0.708 |
| A21U U47G U59A | ≤ 0.5 |
| U2C C24U G44C | ≤ 0.5 |
| U2A G6A U28G | ≤ 0.5 |
| G10A C31U A40C G48A | ≤ 0.5 |
| C4U C34G A69G | ≤ 0.5 |
| A37C C61U | 0.681 |
| C30A G41C | 0.796 |

Source: the RNAGym collection of RNA variant scans (doi:10.1126/science.aae0568)
